The term logP denotes a log measure of how a compound divides between an organic and an aqueous phase.

Results on one compound are retold here after ChEMBL document CHEMBL2434933, “Synthesis, physicochemical properties of allopurinol derivatives and their biological activity against Trypanosoma cruzi” (Eur J Med Chem, 2013).

Data set [1] is described as follows: Stability of the compound in simulated intestinal fluid at 37 degC after 3 hrs. The class given is physicochemical. The note with it: simulated gi fluid. The procedure, abridged: (§1)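 Compounds came from DMSO stocks of 1.0 x 10^-4 mol/mL. They were incubated at 37 °C in buffer pH 1.2 or SGF (pepsin) for 1 h, and in buffer pH 6.8 or SIF (pancreatin) for 3 h. Samples were analysed by micellar LC. Percent degradation was reported; kinetics were treated as pseudo-first-order.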

Data set [2] can be described thus: Stability of the compound in buffer at 37 degC at pH 1.2 after 1 hr in presence of pepsin. It counts as ADME. The note with it: isolated protein, pH 1.2, 1 h. In outline: as §1
Data set [3] concerns Trypanosoma cruzi. The data set is described as follows: Antimicrobial activity against Trypanosoma cruzi RA amastigotes infected in African green monkey Vero cells assessed as growth inhibition at 1 ug/ml after 72 hrs by Giemsa staining-based light microscopy. The class given is functional, organism-based. In outline: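 RA-strain bloodstream trypomastigotes infected irradiated Vero cells (2000 rads) on coverslips at a 5:1 parasite:cell ratio for 24 h. Cells were washed, then exposed to 1 ug/mL compound for 72 h at 37 °C in 5% CO2. Coverslips were fixed in methanol and Giemsa-stained. Infected cells were scored by light microscopy against untreated infected cultures.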

Data set [4] concerns Trypanosoma cruzi. The data set is described as follows: Antimicrobial activity against blood stream form of Trypanosoma cruzi RA assessed as growth inhibition at 1 to 70 ug/ml after 24 hrs by Neubauer chamber counting analysis. The class given is functional, organism-based. The procedure, abridged:
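RA-strain bloodstream trypomastigotes were enriched from infected-mouse blood at peak parasitemia. They were used at 1.5 x 10^6/mL in RPMI 1640 with 10% FCS. Parasites were exposed for 24 h at 37 °C in 5% CO2 to 0–70 ug/mL compound from 40 mM DMSO stocks (final DMSO <0.5%). 0.5% DMSO served as negative control. Surviving parasites were counted by Neubauer chamber. Three independent experiments, each in triplicate.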

Data set [5] can be described thus: Stability of the compound in 0.1 M SDS-0.01 M 7.5% (v/v) 1-propanol-NaH2PO4/H3PO4 assessed as compound recovery at 7.5 x 10^-9 mol/ml by micellar liquid chromatography. It counts as physicochemical. The procedure, abridged: (§2)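 Recovery: N1-acyl compounds were spiked at 7.5 x 10^-9, 6 x 10^-8 and 3.5 x 10^-7 mol/mL (ten replicates each) into pH 1.2 and 6.8 buffers, SGF and SIF. Analysis used MLC with 0.1 M SDS–7.5% 1-propanol–0.01 M NaH2PO4/H3PO4 pH 3.0, at 1 mL/min, 25 °C and 276 nm. Recovery was calculated against working standards.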

The nature of data set [6]: Stability of the compound in 0.1 M SDS-0.01 M 7.5% (v/v) 1-propanol-NaH2PO4/H3PO4 assessed as compound recovery at 6 x 10^-8 mol/ml by micellar liquid chromatography. The class given is physicochemical. In outline:
as §2

The nature of data set [7]: Stability of the compound in buffer at 37 degC at pH 6.8 after 3 hrs in presence of pancreatin. It counts as ADME. The following applies: pH 6.8, 3 h. The procedure, abridged:
as §1

Data set [8] in a line: Drug degradation in 30% H2O2 assessed as allopurinol formation. It counts as physicochemical.
Data set [9] is described as follows: Octanol-water partition coefficient, log P of the compound by RP-HPLC analysis. It counts as physicochemical. In outline: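 RP-HPLC lipophilicity: isocratic buffer pH 5.5–MeOH, 30–75% MeOH in 5% steps. Three injections per compound and five per standard at each ratio. log k' = log(tR − t0)/t0 was computed from retention times.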
Data set [10] in a line: Stability of the compound in simulated gastric fluid at 37 degC after 1 hr. The class given is physicochemical. The note with it: simulated gi fluid. In outline:
as §1

Data set [11] is described as follows: Intrinsic solubility of the compound in standard phosphate buffer at pH 6.8 at 25 degC after 24 hrs by shake-flask method. The class given is physicochemical. The following applies: read-out: Intrinsic_solubility. The procedure, abridged: (§3)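 Shake-flask intrinsic solubility: solid compound was added to phosphate buffer until excess remained undissolved. The thermostated saturated solution was shaken for 24 h to reach equilibrium, at 25 °C and at 37 °C.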

The subject of the next data set is Plasma. Briefly: Metabolic stability of the compound in human plasma. The class given is ADME, cell-free. The procedure, abridged: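 Stability in human plasma was followed by micellar LC, with allopurinol tracked as product. Pseudo-first-order kinetics gave t1/2 or kobs.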
A short description of data set [12]: Intrinsic solubility of the compound in standard phosphate buffer at pH 6.8 at 37 degC after 24 hrs by shake-flask method. It counts as physicochemical. The following applies: read-out: Intrinsic_solubility. The procedure, abridged: as §3
Data set [13] is described as follows: Stability of the compound in 0.1 M SDS-0.01 M 7.5% (v/v) 1-propanol-NaH2PO4/H3PO4 assessed as compound recovery at 3.5 x 10^-7 mol/ml by micellar liquid chromatography. The class given is physicochemical. The procedure, abridged: as §2
Data set [14] in a line: Stability of the compound in simulated intestinal fluid assessed as retention time by micellar liquid chromatography. The note with it: simulated gi fluid. The class given is physicochemical.

Values after ≈ are worked out from the molar mass of the structure shown. Active and inactive are the calls of the source. The rule behind the calls is not given here.

With `Cc1nc(O)c2c[nH]nc2n1`, the Stability entry in data set [1] is given as “Stable”; in data set [2], “Stable”; in data set [7], “Stable”; in data set [8], “Stable”; in data set [10], “Stable”; with Plasma, 100%. Besides, the “growth inhibition (GI)” value with Trypanosoma cruzi [3] is “Active”. Besides, in the data set with Trypanosoma cruzi [4], the “growth inhibition (GI)” value was “inactive”. For the same compound, the figures for the Drug recovery in data set [5], in [6] and in data set [13] were 98.57%, 102.72% and 102.77%, respectively. The log partition coefficient (logP) in [9] was -0.05. Moreover, the solubility thermodynamic at 24 h is 1480 µg/mL (≈ 9.86 mM) in data set [11] and 2020 µg/mL (≈ 13.5 mM) in [12]. In addition, in [14], the Retention_time was 3 min.
